UCH37 inh: inhibitors of human deubiquitinating enzyme UCH37; Q9Y5K5; 0.33% of 330,000 active; purified proteasome/UCH37, Ub-AMC cleavage fluorescence; inhibition, % (no concentration beside the values);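 active = mean inhibition over replicate wells above about 20%, limit read from the data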;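 note: 0% = compound-free wells with enzyme and 100% = wells lacking proteasome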
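Material: human UCH37 enzyme supplied as purified proteasome complex / Amount: 0.15 nM proteasome as dispensed / Buffer or medium: pH 7.4 Tris-HCl (50 mM) with ovalbumin, ATP-MgCl2, DTT / Times: preincubation 30 min, reaction 25 min, room temperature / Technique: AMC fluorescence from Ub-AMC cleavage, excitation 355 nm, emission 460 nm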
CTSL1 counter: cathepsin L1 inhibition, PFM18AAP counter-screen | AID 1906 | 0.49% of 300,000 active | inhibition, % at 5.96 µM | recombinant F. hepatica cathepsin L1, Z-Leu-Arg-MCA fluorescence;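 active = inhibition above the mean of all tested compounds plus 3 SD, set per screening campaign, cut at about 17% in these data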;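 note: 0% = plate median of test compound wells and 100% = 1 µM Z-Phe-Ala-diazomethylketone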
Neddyl block: inhibitors of human cullin neddylation; P61081+Q13564; TR-FRET cullin neddylation, biochemical; inhibition, % at 25 µM; 0.58% of 360,000 active; in the data active = inhibition above about 36%
Target sequence (P61081 whole entry, looked up): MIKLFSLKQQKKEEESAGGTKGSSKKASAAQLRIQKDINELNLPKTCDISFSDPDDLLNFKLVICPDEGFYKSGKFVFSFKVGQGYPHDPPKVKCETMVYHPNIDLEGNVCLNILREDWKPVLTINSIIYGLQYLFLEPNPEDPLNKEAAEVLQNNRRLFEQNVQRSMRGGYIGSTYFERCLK
Target sequence (Q13564 whole entry, looked up): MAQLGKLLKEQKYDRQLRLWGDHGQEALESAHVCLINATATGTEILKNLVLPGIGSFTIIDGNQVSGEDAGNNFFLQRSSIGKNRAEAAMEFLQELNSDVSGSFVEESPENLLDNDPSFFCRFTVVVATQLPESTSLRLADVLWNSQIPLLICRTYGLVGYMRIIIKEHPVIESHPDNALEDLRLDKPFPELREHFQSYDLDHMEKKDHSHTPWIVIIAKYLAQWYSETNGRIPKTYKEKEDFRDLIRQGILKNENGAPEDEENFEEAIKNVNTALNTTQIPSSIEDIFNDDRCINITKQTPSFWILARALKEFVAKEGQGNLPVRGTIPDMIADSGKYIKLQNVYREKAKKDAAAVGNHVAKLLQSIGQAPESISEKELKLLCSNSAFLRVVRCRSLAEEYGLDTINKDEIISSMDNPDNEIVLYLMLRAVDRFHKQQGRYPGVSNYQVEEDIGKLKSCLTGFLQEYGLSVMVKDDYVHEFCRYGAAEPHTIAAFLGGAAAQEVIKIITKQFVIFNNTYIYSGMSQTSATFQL
SUMO HTRF inh: SUMOylation inhibition. HTRF SUMOylation assay, SAE1/SAE2 + UBC9, in vitro. P63279. 0.36% of 290,000 active. inhibition, % at 35 µM. AID 2006; in the data active = inhibition above about 50%, passing the limit was not always enough
Active calls of the source: *; · = not tested or not shown. Hits are enriched below; roughly 1.4% of the tested compounds scored in any of these assays.

SMILES	UCH37 inh	CTSL1 counter	Neddyl block	SUMO HTRF inh
N#CCC(=O)NN=Cc1ccc(Sc2nc3ccccc3s2)o1	5	·	·	·
CSCC[C@H](NC(=O)Cc1c(C)c2c(cc(C)c3c(C)c(C)oc32)oc1=O)C(=O)O	-207	·	·	57*
O=C(O)c1cccc(Cn2c(Cl)c(C=NNC(=O)c3cc4ccccc4cc3O)sc2=O)c1	22*	·	·	·
Cc1cc(C)c(S(=O)(=O)Nc2cc(SCC(=O)O)c(O)c3ccccc23)cc1C	9	15	·	72
CC1(C)CC(NC(=O)C23CCC(C)(C(=NO)C2)C3(C)C)CC(C)(C)N1 (stereo not given)	4	·	·	·
Cc1cc(C)c(C)c(S(=O)(=O)Nc2ccccc2C(=O)NCCCn2ccnc2)c1C	-4	·	38*	12
O=C(NN=Cc1ccc(Cl)cc1Cl)c1ccncc1	3	·	·	·
O=C(Nc1ccccc1)C1=C(O)CC(c2ccoc2)CC1=Nc1ccccc1 (stereo not given)	-2	22*	-22	18
Cc1oc(=O)c(NC(=O)c2ccccc2)cc1C(=O)c1ccccc1	2	35*	-12	3
CCn1cc(C(=O)OCC(=O)NCc2ccccc2Cl)c(=O)c2ccc(C)nc21	3	17*	0	12
COc1ccc(C(=O)Oc2cc(N)n(S(=O)(=O)c3ccc(C)cc3)n2)cc1	2	2	1	9
COc1ccc(-n2nc3c(c2NC(=O)CCl)CSC3)cc1	·	72*	0	·
COC1=C(N)C(=O)c2nc(-c3nc(C(=O)O)c(C)c(-c4ccc(OC)c(OC)c4O)c3N)ccc2C1=O	82*	·	·	-3
O=C(NNC(=O)c1cccs1)c1ccc(Cl)c([N+](=O)[O-])c1	21*	1	-8	13
CCC1CCC(C(=O)NC(CCSC)C(=O)NCCN(CC(C)C)CC(C)C)CC1 (stereo not given)	6	31*	-3	3
Cc1ccccc1NS(=O)(=O)c1ccc(OCC(=O)NCc2ccco2)cc1	3	3	0	-12
O=C(O)c1ccc(N/N=C/c2ccc(OC(=O)c3cccc(Cl)c3)cc2)cc1	·	18*	-16	31
O=C(NCC(c1ccco1)N1CCCC1)c1ccccc1Sc1ccc(C(F)(F)F)cc1[N+](=O)[O-] (stereo not given)	0	20*	-7	·
CCN1C(=O)c2cccc3c(S(=O)(=O)Nc4ncccc4C)ccc1c23	-18	1	51*	1
Cc1ccc(-c2c(C(=O)N/N=C/c3ccc4c(c3)OCO4)nnn2-c2nonc2N)cc1	·	4	50*	16
Cc1ccc2c(Cl)c(C(=O)N/N=C/c3cccn3C)sc2c1	·	0	-7	11
O=C(NNC(=O)c1sc2ccccc2c1Cl)Nc1ccc(Cl)cc1	1	1	-2	52*
CCOc1ccc(S(=O)(=O)NN=C2CC(c3ccccc3)Oc3ccccc32)cc1 (stereo not given)	5	·	·	·
COc1ccc(OC)c(NC(=O)c2cc3ccccc3o2)c1	-9	2	8	4
CN(CC(=O)Nc1ccccc1Cl)C(=O)COC(=O)c1ccc(S(=O)(=O)C(F)F)cc1	1	-5	-2	·
SMILES	UCH37 inh	CTSL1 counter	Neddyl block	SUMO HTRF inh
CC(C)C[C@H](NC(=O)OC(C)(C)C)C(=O)N[C@@H](CO)[C@H](O)[C@@H]1C[C@@H]1C(=O)N1CCCC1	0	45*	-21	7
COc1cc(C=NNC(=O)C(NC(=O)c2ccccc2)c2n[nH]c(=O)c3ccccc23)ccc1OCC(N)=O (stereo not given)	1	·	·	·
N#Cc1c(-c2cccc(Br)c2)cc(-c2ccco2)[nH]c1=O	-318	2	·	79*
CC(=O)Nc1ccccc1NS(=O)(=O)c1cccc([N+](=O)[O-])c1	4	19*	-36	11
COc1ccc(NS(=O)(=O)c2cn(C)cn2)cc1	6	-6	3	0
COc1ccccc1NC(=S)Nc1cccc2cnccc12	1	4	-13	51*
COc1ccc(/C=N/NC(=O)c2nn(-c3ccccc3)c(=O)c3c(N)scc23)cc1	·	31*	-42	2
O=C1C(=O)c2ccc(-c3ccccc3)cc2-c2ccccc21	-88	109*	-95	97*
O=C(Cc1ccc(F)cc1)N1CCC(CC2CC(c3ccc(Cl)cc3)=NO2)(C(=O)NCC2CCCCC2)CC1 (stereo not given)	39*	5	-10	-4
CC(C)n1cc(/C=N/Nc2ccc(C(=O)O)cc2)c2ccccc21	·	4	43*	2
C=CCNC(=O)/C(C#N)=C/c1ccc(C)o1	22*	1	-14	16
O=C(NCCCO)Nc1ccc2nc(-c3ccco3)c(-c3ccco3)nc2c1	·	4	·	93*
COc1cc(C=NN2CCN(C3c4ccccc4-c4ccccc43)CC2)cc(OC)c1OC	5	·	·	·
C=CCN1C(=O)/C(=C/c2ccc(OC)cc2)SC1=Nc1nccs1	-5	·	·	·
O=C(CSc1cccc[n+]1[O-])Nc1cc(Cl)ccc1[N+](=O)[O-]	5	·	-43	·
O=C(NCc1ccccc1)C1CCN(S(=O)(=O)c2ccc(N3CCCC3=O)cc2)CC1	3	17*	-1	-5
Cc1c(C=NNC(=O)C2(C)CC2(Cl)Cl)cnn1C (stereo not given)	2	·	·	·
COc1ccccc1CC(=O)Nc1ccc(O)cc1C(=O)O	-13	-2	40*	6
CCCNC(=O)C(Sc1ccccc1)c1ccccc1 (stereo not given)	4	36*	5	12
CCN(CC)c1nc(N)c2c(N)n(-c3ccccc3C)c(=S)c(C#N)c2c1C#N	21*	12	-355	-4
NC(=O)/C(=C\c1ccco1)NC(=O)c1ccco1	·	·	5	·
Cc1cc2nn(-c3cccc4ccccc34)nc2cc1N	-382	2	·	28
CCOC(=O)NN=Cc1cn(Cc2ccccc2Cl)c2ccccc12	6	·	·	·
c1ccc(-c2nnc(-c3ccco3)o2)cc1	0	-1	42*	-5
COC/C=C/C1=CC2=CC(=O)C(C)(OC(=O)c3cnc4ccccc4n3)C(=O)C2=CN1c1ccccc1 (stereo not given)	1	0	·	26
SMILES	UCH37 inh	CTSL1 counter	Neddyl block	SUMO HTRF inh
Cc1cc(C=NNC(=O)c2nn(C)cc2Cl)c(C)n1-c1cccc(Br)c1	1	·	·	·
Cn1cc(Cl)c(C(=O)NN=Cc2ccc(OS(=O)(=O)c3ccccc3)cc2)n1	-1	·	·	·
O=C(NN=Cc1ccc(N2CCCCC2)o1)c1ccccc1[N+](=O)[O-]	7	·	·	·
Cc1cccc(CN(CC(=O)NN=Cc2cccs2)S(=O)(=O)c2ccc(Cl)cc2)c1	3	·	·	·
CC(=NNc1nccnc1Cl)c1c(F)c(F)c(F)c(F)c1F	2	·	·	·
CC(=NNC(=O)CNC(=O)Cc1ccccc1)c1ccc(Cl)cc1	3	·	·	·
COCCN=C1OC(=O)N2C(=O)C3=C4[C@@H](C[C@H]5C(=O)N(c6ccccc6)C(=O)[C@H]5[C@H]4[C@@]12Cc1ccccc1)[C@H]1C(=O)N(c2ccccc2)C(=O)[C@H]1[C@H]3C	3	18*	-2	13
CCOc1ccc(NC(=S)Nc2cccc3ccccc23)cc1	-1	-1	-51	94
COc1ccc(OC)c(C=NNC(=O)CCc2ccc(O)c(O)c2)c1	-427	·	·	·
Cc1ccc[n+](-c2[nH]c(=O)sc2C=NNC(=O)c2ccccc2[O-])c1	12	·	·	·
COc1cc(C=NN=C2CC3CCC2(C)C3(C)C)ccc1O (stereo not given)	4	·	·	·
Cc1ccc2ccc(C(Nc3ccccc3)c3ccccc3)c(O)c2n1 (stereo not given)	·	·	10	·

High-throughput results from PubChem BioAssay.
